Assay results published in ChEMBL document CHEMBL1136933 (J Med Chem, 2009).
pEC50: −log10 of the molar value. Activity calls are given as the source filed them. The rule behind the calls is not given here.

Key:
[1] = Cmax in Sprague-Dawley rat plasma at 10 mg/kg, ip within 1 hr; type: ADME, organism-based; parameters: dose 10 mg/kg, route intraperitoneal
In short: (§1)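 Male Sprague-Dawley rats (225-250 g) dosed ip at 10 mg/kg as a 5 mg/ml micro-suspension in 10% Tween 80 in sterile water. Plasma and brain sampled at 0.5, 1, 3 and 6 h, three animals per time point. Quantified by protein precipitation and LC-MS/MS against an internal standard. Brain values corrected for residual blood. PK parameters derived by noncompartmental analysis.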

[2] = system: Plasma; experiment: Elimination half life in Sprague-Dawley rat plasma at 10 mg/kg, ip; type: ADME, organism-based; parameters: dose 10 mg/kg, route intraperitoneal; details: in vivo; in short: as §1
[3] = Elimination half life in Sprague-Dawley rat brain at 10 mg/kg, ip; type: ADME, organism-based; parameters: dose 10 mg/kg, route intraperitoneal; details: read-out: beta t1/2 (converted); in short: as §1
[4] = target: T1, Muscarinic acetylcholine receptor M5 (Homo sapiens, UniProt P08912); experiment: Activation of human muscarinic M5 receptor expressed in CHO cells coexpressing Gq protein assessed as potentiation of acetylcholine-induced intracellular Ca2+ mobilization; type: functional, cell-based
T1 sequence (P08912 whole entry): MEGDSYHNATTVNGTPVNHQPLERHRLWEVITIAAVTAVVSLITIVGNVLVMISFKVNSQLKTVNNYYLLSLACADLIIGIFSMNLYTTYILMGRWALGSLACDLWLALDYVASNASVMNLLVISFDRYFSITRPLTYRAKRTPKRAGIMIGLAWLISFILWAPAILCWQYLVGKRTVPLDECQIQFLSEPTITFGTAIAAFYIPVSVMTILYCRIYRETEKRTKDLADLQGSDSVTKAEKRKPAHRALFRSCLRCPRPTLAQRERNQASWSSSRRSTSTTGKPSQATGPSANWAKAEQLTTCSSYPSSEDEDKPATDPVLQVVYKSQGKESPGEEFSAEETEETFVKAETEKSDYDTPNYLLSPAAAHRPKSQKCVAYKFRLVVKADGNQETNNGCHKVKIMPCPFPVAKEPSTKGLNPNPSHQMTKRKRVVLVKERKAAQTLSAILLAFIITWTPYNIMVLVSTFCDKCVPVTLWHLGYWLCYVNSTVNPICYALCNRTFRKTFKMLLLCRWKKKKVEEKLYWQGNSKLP

[5] = Tmax in Sprague-Dawley rat brain at 10 mg/kg, ip; type: ADME, organism-based; parameters: dose 10 mg/kg, route intraperitoneal; in short: as §1
[6] = target: T2, Muscarinic acetylcholine receptor M5 (Homo sapiens) (UniProt P08912); experiment: Activation of human muscarinic M5 receptor expressed in CHO cells coexpressing Gq protein assessed as potentiation of acetylcholine-induced intracellular Ca2+ mobilization at 30 uM relative to acetylcholine; type: functional, cell-based
T2 sequence (whole entry): T1 sequence (P08912 whole entry)

[7] = Apparent oral clearance in Sprague-Dawley rat plasma at 10 mg/kg, ip; type: ADME, organism-based; parameters: dose 10 mg/kg; in short: as §1
[8] = target: T3, Muscarinic acetylcholine receptor M1 (Rattus norvegicus, UniProt P08482); experiment: Activation of rat muscarinic M1 receptor expressed in CHO cells co-expressing Gq protein assessed as potentiation of acetylcholine-induced intracellular Ca2+ mobilization; type: functional, cell-based
T3 sequence (P08482 whole entry): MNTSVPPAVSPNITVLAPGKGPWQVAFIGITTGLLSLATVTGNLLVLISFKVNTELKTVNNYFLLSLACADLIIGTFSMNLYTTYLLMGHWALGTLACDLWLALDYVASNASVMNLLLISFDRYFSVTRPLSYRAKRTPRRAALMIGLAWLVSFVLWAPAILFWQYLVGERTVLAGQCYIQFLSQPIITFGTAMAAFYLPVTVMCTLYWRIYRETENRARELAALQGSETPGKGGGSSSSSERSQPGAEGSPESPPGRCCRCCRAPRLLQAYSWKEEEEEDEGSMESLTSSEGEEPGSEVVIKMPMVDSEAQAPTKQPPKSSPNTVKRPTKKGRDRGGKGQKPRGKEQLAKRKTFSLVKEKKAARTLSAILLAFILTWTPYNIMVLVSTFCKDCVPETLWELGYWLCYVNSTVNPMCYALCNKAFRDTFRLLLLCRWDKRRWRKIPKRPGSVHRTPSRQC

[9] = AUC (0 to 6 hrs) in Sprague-Dawley rat brain at 10 mg/kg, ip; type: ADME, organism-based; parameters: time < 6 hr, dose 10 mg/kg, route intraperitoneal; in short: as §1
[10] = target: T4, Muscarinic acetylcholine receptor M1 (Rattus norvegicus) (UniProt P08482); experiment: Activation of rat muscarinic M1 receptor expressed in CHO cells co-expressing Gq protein assessed as potentiation of acetylcholine-induced intracellular Ca2+ mobilization at 30 uM relative to acetylcholine; type: functional, cell-based
T4 sequence (whole entry): T3 sequence (P08482 whole entry)

[11] = Cmax in Sprague-Dawley rat brain at 10 mg/kg, ip within 1 hr; type: ADME, organism-based; parameters: dose 10 mg/kg, route intraperitoneal; in short: as §1
[12] = target: T2, Muscarinic acetylcholine receptor M5 (Homo sapiens); experiment: Activation of human muscarinic M5 receptor expressed in CHO cells coexpressing Gq protein assessed as increase in acetylcholine affinity at 30 uM by [3H]NMS competition binding assay relative to control; type: cell-based
[13] = target: T5, Muscarinic acetylcholine receptor M2 (Rattus norvegicus) (UniProt P10980); experiment: Activation of rat muscarinic M2 receptor expressed in CHO cells coexpressing chimeric Gqi5 protein assessed as potentiation of acetylcholine-induced intracellular Ca2+ mobilization up to 30 uM; type: functional, cell-based
T5 sequence (whole entry): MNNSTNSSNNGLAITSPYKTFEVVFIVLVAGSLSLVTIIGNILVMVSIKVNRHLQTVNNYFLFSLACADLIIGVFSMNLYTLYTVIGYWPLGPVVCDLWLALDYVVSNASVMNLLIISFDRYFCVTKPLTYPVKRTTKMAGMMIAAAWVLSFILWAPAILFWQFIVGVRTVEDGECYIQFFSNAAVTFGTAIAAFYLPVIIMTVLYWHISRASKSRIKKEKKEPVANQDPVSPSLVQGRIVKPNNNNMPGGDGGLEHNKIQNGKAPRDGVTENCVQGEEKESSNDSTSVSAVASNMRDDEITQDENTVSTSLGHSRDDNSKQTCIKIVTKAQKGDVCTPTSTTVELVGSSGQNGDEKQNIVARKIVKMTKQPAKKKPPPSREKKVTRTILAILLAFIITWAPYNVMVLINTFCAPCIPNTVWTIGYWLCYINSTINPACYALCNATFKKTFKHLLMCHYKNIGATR

[14] = Tmax in Sprague-Dawley rat plasma at 10 mg/kg, ip; type: ADME, organism-based; parameters: dose 10 mg/kg, route intraperitoneal; in short: as §1
[15] = Ratio of AUC (0 to 6 hrs) in Sprague-Dawley rat brain to AUC (0 to 6 hrs) in Sprague-Dawley rat plasma at 10 mg/kg, ip; type: ADME, organism-based; parameters: dose 10 mg/kg, route intraperitoneal; in short: as §1
[16] = Selectivity ratio of EC50 for rat muscarinic M1 receptor to EC50 for human muscarinic M5 receptor
[17] = AUC (0 to 6 hrs) in Sprague-Dawley rat plasma at 10 mg/kg, ip; type: ADME, organism-based; parameters: time < 6 hr, dose 10 mg/kg, route intraperitoneal; in short: as §1
[18] = Selectivity ratio of EC50 for rat muscarinic M4 receptor to EC50 for human muscarinic M5 receptor
[19] = Selectivity ratio of EC50 for rat muscarinic M2 receptor to EC50 for human muscarinic M5 receptor
[20] = target: Muscarinic acetylcholine receptor M3 (Homo sapiens, UniProt P20309); experiment: Activation of human muscarinic M3 receptor expressed in CHO cells coexpressing Gq protein assessed as potentiation of acetylcholine-induced intracellular Ca2+ mobilization; type: functional, cell-based
Chain of Muscarinic acetylcholine receptor M3 (P20309 whole entry): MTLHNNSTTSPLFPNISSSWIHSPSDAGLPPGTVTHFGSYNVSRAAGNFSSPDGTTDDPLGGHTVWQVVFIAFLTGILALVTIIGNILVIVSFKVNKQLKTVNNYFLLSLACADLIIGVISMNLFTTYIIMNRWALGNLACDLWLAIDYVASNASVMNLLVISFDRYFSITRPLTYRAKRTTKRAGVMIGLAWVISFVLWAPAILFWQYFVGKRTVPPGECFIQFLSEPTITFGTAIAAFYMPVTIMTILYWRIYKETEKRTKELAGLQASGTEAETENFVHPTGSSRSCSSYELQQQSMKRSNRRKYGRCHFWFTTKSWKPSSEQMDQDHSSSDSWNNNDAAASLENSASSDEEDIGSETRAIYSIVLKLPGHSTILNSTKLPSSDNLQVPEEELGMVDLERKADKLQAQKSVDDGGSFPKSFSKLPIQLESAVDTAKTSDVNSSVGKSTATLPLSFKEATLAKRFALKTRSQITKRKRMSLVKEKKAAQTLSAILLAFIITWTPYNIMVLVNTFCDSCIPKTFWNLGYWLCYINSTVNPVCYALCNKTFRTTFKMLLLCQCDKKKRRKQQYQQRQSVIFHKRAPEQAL
In short: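 Calcium flux assay. Stable CHO lines were seeded at 5 × 10^4 cells/well (M1, M3, M5) or 6 × 10^4 cells/well (Gqi5 M2, M4) and grown overnight at 37 °C, 5% CO2. Cells were loaded 1 h at 37 °C with 2 µM Fluo-4 AM. […] At least three independent determinations, each in duplicate or more.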

## COc1ccc(CN2C(=O)C(=O)c3cc(OC(F)(F)F)ccc32)cc1
[1]
  Cmax: 162 ng/mL
[2]
  beta t1/2: 4.7 h
[3]
  half-life: 3.69 h
[4]
  pEC50: 5.94
[5]
  Tmax: 0.5 h
[6]
  %max: 60.7%
[7]
  CL/F: 145 mL/min
[8]
  pEC50: < 4.52
[9]
  AUC(0-t) at 6 h: 159 ng·h/mL
[10]
  %max: 12.7%
[11]
  Cmax: 43.1 ng/mL
[12]
  fold change (FC): 10
[13]
  Activity: inactive
[14]
  Tmax: 1 h
[15]
  Ratio AUC: 0.25
[16]
  Ratio EC50: > 30
[17]
  AUC(0-t) at 6 h: 621 ng·h/mL
[18]
  Ratio EC50: > 30
[19]
  Ratio EC50: > 30
[20]
  pEC50: < 4.52
